The text below walks through data of PubChem BioAssay.

Experiment [1] is described as follows: Her2 expression decrease, cell viability multiplex – SKBR3 breast tumor cells, AlphaScreen, ATP viability, primary screen (AID 461).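 As to Her2 level: lower value means less Her2 protein in the cells.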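 As to viability: percent of carrier control wells set as 100% viability.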 As to conditions: SKBR3 Her2 protein level, 18-24 h, measured here: SKBR3 viability, ATP luminescence, at 10 µM. On the technique in general: Alpha assays give light when donor and acceptor beads are brought close together.
The target in experiment [2] is Receptor tyrosine-protein kinase erbB-2 (Homo sapiens) (UniProt P04626). Described as above. As to conditions: 18-24 h, at 10 µM, stronger effect = lower value.
Receptor tyrosine-protein kinase erbB-2 (Homo sapiens), sequence (P04626 whole entry, looked up): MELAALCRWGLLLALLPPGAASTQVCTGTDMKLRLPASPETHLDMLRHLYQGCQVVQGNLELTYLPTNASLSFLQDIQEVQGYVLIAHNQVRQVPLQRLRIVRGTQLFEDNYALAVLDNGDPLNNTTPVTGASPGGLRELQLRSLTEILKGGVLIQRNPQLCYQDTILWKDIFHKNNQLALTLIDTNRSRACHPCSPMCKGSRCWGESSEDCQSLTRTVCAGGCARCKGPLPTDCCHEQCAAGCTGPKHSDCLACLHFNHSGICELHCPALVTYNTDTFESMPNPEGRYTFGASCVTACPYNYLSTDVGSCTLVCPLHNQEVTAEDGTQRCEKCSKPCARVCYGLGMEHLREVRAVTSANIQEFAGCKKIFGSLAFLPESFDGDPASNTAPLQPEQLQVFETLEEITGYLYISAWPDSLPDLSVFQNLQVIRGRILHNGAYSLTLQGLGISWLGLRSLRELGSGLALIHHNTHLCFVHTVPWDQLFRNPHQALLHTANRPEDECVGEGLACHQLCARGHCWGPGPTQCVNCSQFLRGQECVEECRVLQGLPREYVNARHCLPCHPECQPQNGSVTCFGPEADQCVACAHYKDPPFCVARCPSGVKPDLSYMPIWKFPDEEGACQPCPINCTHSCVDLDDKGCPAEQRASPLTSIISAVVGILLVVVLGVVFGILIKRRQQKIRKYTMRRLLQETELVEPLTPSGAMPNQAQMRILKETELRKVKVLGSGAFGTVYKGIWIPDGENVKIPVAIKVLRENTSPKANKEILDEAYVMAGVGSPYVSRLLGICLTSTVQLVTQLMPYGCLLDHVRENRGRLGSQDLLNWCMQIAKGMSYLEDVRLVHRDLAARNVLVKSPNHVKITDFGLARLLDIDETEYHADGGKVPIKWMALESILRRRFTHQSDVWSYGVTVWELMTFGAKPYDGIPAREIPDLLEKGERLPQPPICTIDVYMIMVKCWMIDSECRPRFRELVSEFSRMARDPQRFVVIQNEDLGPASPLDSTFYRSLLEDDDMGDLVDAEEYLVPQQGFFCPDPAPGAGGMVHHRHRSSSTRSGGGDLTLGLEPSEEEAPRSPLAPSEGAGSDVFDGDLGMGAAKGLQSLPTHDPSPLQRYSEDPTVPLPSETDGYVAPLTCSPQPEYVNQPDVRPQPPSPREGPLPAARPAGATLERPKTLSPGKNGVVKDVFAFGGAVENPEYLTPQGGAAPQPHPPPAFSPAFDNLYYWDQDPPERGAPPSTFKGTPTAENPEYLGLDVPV
Experiment [3] can be described thus: reduced viability of SK-BR-3 breast cancer cells – cell-based, 24 h, human, pilot screen (AID 572;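 active = viability at or below 10% of carrier control in both of two separate runs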;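 also: compound exposure lasted between 18 and 24 h rather than exactly 24 h; 100% = carrier-treated control wells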). As to conditions: SK-BR-3 viability, CellTiter-Glo luminescence, at 10 µM, stronger effect = lower value. (In ATP-based viability assays light output follows the ATP content of the culture.)
The nature of experiment [4]: HUVEC growth inhibition – cell-based, human, primary screen (AID 575;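 active = viability at or below 30% in both replicate assays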;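 also: 100% = median of untreated cell wells with 0.1% DMSO on each plate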). As to conditions: HUVEC proliferation, CellTiter-Glo luminescence, 72 h; at 10 µM; stronger effect = lower value. Put shortly: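 Timing: 72 h treatment at 37 °C; material: HUVEC primary cells; technique: CellTiter-Glo luminescence measuring cellular ATP; controls: vehicle and MePR control wells; measure: percent of median DMSO-control luminescence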

Experiment [5] in a line: H69AR cell proliferation blockers – human, duplicate replicates, primary screen (AID 580;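 active = viability at or under a set limit in both replicates, limit being median viability minus 3 SD, cut at about 48% in these data, passing the limit was not always enough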;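 also: 100% = mean luminescence of untreated wells and 0% = no signal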). As to conditions: H69AR lung tumor cells viability, ATP luminescence, 72 h; at 10 µM; stronger effect = lower value.
The nature of experiment [6]: MRP1 drug-resistance reversers in H69AR cells – cell-based, doxorubicin co-treatment, pilot screen (AID 601;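 active = viability loss from added drug above about 55%, and viability with drug at most 40%, in both replicates, limit read from the data, passing the limit was not always enough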). As to conditions: CellTiter-Glo, 72 h, at 10 µM; for differential viability (reversal): stronger effect = higher value.
Experiment [7] can be described thus: yeast transport mutant growth inhibition pilot in 384-well plates, post-Golgi transport modulator project (AID 636; in the data active = inhibition above about 31%). As to conditions: absorbance 615 nm, about 18 h, stronger effect = higher value.
Experiment [8] is described as follows: growth suppression of yeast trafficking mutant, preliminary HTS, modulators of trafficking downstream of Golgi apparatus project, 1536-format plate, OD 615 nm (AID 637; in the data active = inhibition above about 30%). As to conditions: yeast transport mutant growth, absorbance 615 nm, 18 h; stronger effect = higher value.
Setting [9] is: H69AR cells + 2 uM doxorubicin, measured here: viability with 2 uM doxorubicin, stronger effect = lower value.
[10] abbreviates: H69AR cells, compound alone cytotoxicity.

Calls of active or inactive are those of the source.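 The calls were made as follows, unless noted: active = Her2 level under about 52% in both replicate screens, with viability over 70% of control (limit read from the data); inconclusive = Her2 under the limit in one screen only, or viability under 70%; inactive = Her2 level above the set limit.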

For `CCOC(=O)C1CCCN(C(=O)c2ccc(CS(=O)(=O)Cc3ccccc3C)o2)C1` (stereo not given), the viability in experiment [1] was 94.5%; in experiment [3], 94.5% (inactive); in experiment [4], 84.4% (inactive); in experiment [5], 96.2% (inactive); in experiment [6] (setting [9]), 86.3%; in experiment [6] (setting [10]) it was 96.2%. Besides, the Her2 level in experiment [2] is 97.5% (inactive). Further, the differential viability (reversal) in experiment [6] (H69AR cells + 2 uM doxorubicin) is 9.89% (inactive). Moreover, the inhibition is -0.39% (inactive) in experiment [7] and -8.23% (inactive) in experiment [8].
`Cn1cnnc1SCC(=O)NCc1cccc(C(F)(F)F)c1`: the viability in experiment [1] is 88%; in experiment [3] it was 88% (inactive); in experiment [4], 102% (inactive); in experiment [5], 94.3% (inactive); in experiment [6] (setting [9]) it was 93.8%; in experiment [6] (setting [10]), 94.3%. In addition, the Her2 level in experiment [2] is 97.5% (inactive). Besides, in experiment [6] (H69AR cells + 2 uM doxorubicin), the differential viability (reversal) was 0.52% (inactive). Moreover, the inhibition in experiment [7] was -5.53% (inactive); in experiment [8] it was -1.43% (inactive).
Consider `CC(C)(C)n1cnc2cc(NS(=O)(=O)c3ccc(Br)cc3)ccc21`, for which the viability was 104% in experiment [1]; 104% (inactive) in experiment [3]; 80.2% (inactive) in experiment [4]; 87% (inactive) in experiment [5]; 95.4% in experiment [6] (setting [9]); 87% in experiment [6] (setting [10]). The Her2 level in experiment [2] is 69.5% (inactive). Besides, the differential viability (reversal) in experiment [6] (H69AR cells + 2 uM doxorubicin) was -8.39% (inactive). The inhibition in experiment [7] was -1.58% (inactive); in experiment [8] it was -0.48% (inactive).
As for `CCOC(=O)c1c(-c2cccs2)csc1NC(=O)CCCC(=O)O`, the viability was 110% in experiment [1]; 110% (inactive) in experiment [3]; 78.3% (inactive) in experiment [4]; 83.4% (inactive) in experiment [5]; 82.4% in experiment [6] (setting [9]); 83.4% in experiment [6] (setting [10]). In addition, the Her2 level in experiment [2] was 87% (inactive). The differential viability (reversal) in experiment [6] (H69AR cells + 2 uM doxorubicin) was 1.06% (inactive). The inhibition in experiment [7] was -5.79% (inactive); in experiment [8], -3.27% (inactive).
With `CCCCC(CC)CNC(=O)C1CCCN(S(=O)(=O)c2cnc[nH]2)C1` (stereo not given), the viability is 91.5% in experiment [1]; 91.5% (inactive) in experiment [3]; 105% (inactive) in experiment [4]; 92.2% (inactive) in experiment [5]; 94.1% in experiment [6] (setting [9]); 92.2% in experiment [6] (setting [10]). In experiment [2], the Her2 level was 95.5% (inactive). Also, the differential viability (reversal) in experiment [6] (H69AR cells + 2 uM doxorubicin) is -1.91% (inactive). The inhibition in experiment [7] was -2.67% (inactive); in experiment [8], 2.79% (inactive).
As to `Cc1c(NC(=O)C(C)OC(=O)C(NC(=O)c2ccco2)C(C)C)c(=O)n(-c2ccccc2)n1C` (stereo not given), the viability in experiment [1] is 91%; in experiment [3], 91% (inactive); in experiment [4] it was 90.9% (inactive); in experiment [5], 91.5% (inactive); in experiment [6] (setting [9]), 85.8%; in experiment [6] (setting [10]) it was 91.5%. In experiment [2], the Her2 level is 91.5% (inactive). Moreover, the differential viability (reversal) in experiment [6] (H69AR cells + 2 uM doxorubicin) is 5.67% (inactive). Also, the inhibition in experiment [7] is -6.89% (inactive); in experiment [8], -5.5% (inactive).
In the case of `CCCCCOC(=O)CSc1nnc(-c2cc(OC)c(OC)c(OC)c2)o1`, the viability was 84.5% in experiment [1]; 84.5% (inactive) in experiment [3]; 104% (inactive) in experiment [4]; 104% (inactive) in experiment [5]; 93.2% in experiment [6] (setting [9]); 104% in experiment [6] (setting [10]). In experiment [2], the Her2 level was 69.5% (inactive). Besides, in experiment [6] (H69AR cells + 2 uM doxorubicin), the differential viability (reversal) was 10.6% (inactive). In addition, the inhibition in experiment [7] is -5% (inactive); in experiment [8], -6.5% (inactive).
`Cc1ccc(S(=O)(=O)N2CCCC(C(=O)NC3=NCCS3)C2)cc1` (stereo not given): the viability is 97.5% in experiment [1]; 97.5% (inactive) in experiment [3]; 83% (inactive) in experiment [4]; 91.8% (inactive) in experiment [5]; 85.4% in experiment [6] (setting [9]); 91.8% in experiment [6] (setting [10]). In experiment [2], the Her2 level is 78.5% (inactive). Further, the differential viability (reversal) in experiment [6] (H69AR cells + 2 uM doxorubicin) is 6.39% (inactive). Besides, the figures for the inhibition in experiment [7] and in experiment [8] were -6.67% (inactive) and 2.62% (inactive), respectively.
In the case of `O=C(CN1C(=O)CSC1=O)Nc1ccc(N2CCOCC2)cc1`, the viability was 96.5% in experiment [1]; 96.5% (inactive) in experiment [3]; 88.1% (inactive) in experiment [4]; 101% (inactive) in experiment [5]; 94.7% in experiment [6] (setting [9]); 101% in experiment [6] (setting [10]). Further, the Her2 level in experiment [2] is 122% (inactive). For the same compound, the differential viability (reversal) in experiment [6] (H69AR cells + 2 uM doxorubicin) was 5.88% (inactive). The inhibition in experiment [7] is 1.07% (inactive); in experiment [8], 16.4% (inactive).
Take `COc1ccc(/C(O)=C2/C(=O)C(=O)N(CC3CCCO3)C2c2cccc(OC)c2)cc1` (stereo not given): the viability is 106% in experiment [1]; 106% (inactive) in experiment [3]; 81.9% (inactive) in experiment [4]; 94.2% (inactive) in experiment [5]; 86.5% in experiment [6] (setting [9]); 94.2% in experiment [6] (setting [10]). The Her2 level in experiment [2] was 87.5% (inactive). For the same compound, the differential viability (reversal) in experiment [6] (H69AR cells + 2 uM doxorubicin) was 7.73% (inactive). The inhibition is -4.93% (inactive) in experiment [7] and 2.3% (inactive) in experiment [8].
For `COc1ccccc1NC(=O)C1=C(C)Nc2ncnn2C1c1ccc(C)o1` (stereo not given), the viability in experiment [1] was 87.5%; in experiment [3], 87.5% (inactive); in experiment [4], 104% (inactive); in experiment [5], 99.3% (inactive); in experiment [6] (setting [9]), 87.6%; in experiment [6] (setting [10]), 99.3%. In addition, the Her2 level in experiment [2] was 99% (inactive). Further, the differential viability (reversal) in experiment [6] (H69AR cells + 2 uM doxorubicin) was 11.7% (inactive). For the same compound, the inhibition in experiment [7] is -0.26% (inactive); in experiment [8] it was -2.79% (inactive).
As for `Cc1ccc(-n2ncc3c(=O)[nH]c(SCC(=O)N4CCN(c5ccccc5)CC4)nc32)cc1`, the viability in experiment [1] was 86%; in experiment [3], 86% (inactive); in experiment [4], 92.2% (inactive); in experiment [5], 76.3% (inactive); in experiment [6] (setting [9]), 71.5%; in experiment [6] (setting [10]) it was 76.3%. Besides, the Her2 level in experiment [2] was 77% (inactive). Besides, the differential viability (reversal) in experiment [6] (H69AR cells + 2 uM doxorubicin) is 4.85% (inactive). For the same compound, the inhibition is -5.79% (inactive) in experiment [7] and -1.17% (inactive) in experiment [8].
In the case of `COc1cccc(Oc2cnc(N)nc2-c2ccc(OC)cc2O)c1`, the viability in experiment [1] is 91.5%; in experiment [3], 91.5% (inactive); in experiment [4], 67.1% (inactive); in experiment [5], 10.8% (active); in experiment [6] (setting [9]), 58.2%; in experiment [6] (setting [10]), 10.8%. Also, the Her2 level in experiment [2] is 74.5% (inactive). The differential viability (reversal) in experiment [6] (H69AR cells + 2 uM doxorubicin) is -47.3% (inactive). Further, the figures for the inhibition in experiment [7] and in experiment [8] were -0.52% (inactive) and -5.5% (inactive), respectively.
As to `CC1(C)CC(=O)c2cc(OCC(=O)NCCCN3CCN(c4ccccc4F)CC3)ccc2O1`, the viability in experiment [1] was 81%; in experiment [3], 81% (inactive); in experiment [4] it was 59.3% (inactive); in experiment [5], 80% (inactive); in experiment [6] (setting [9]) it was 86%; in experiment [6] (setting [10]), 80%. Besides, the Her2 level in experiment [2] is 85.5% (inactive). For the same compound, in experiment [6] (H69AR cells + 2 uM doxorubicin), the differential viability (reversal) was -5.98% (inactive). For the same compound, the inhibition was -4.61% (inactive) in experiment [7] and -3.45% (inactive) in experiment [8].

The term viability denotes a read-out of living cells in per cent, often relative to untreated cells. As a reminder, the inhibition is the drop in the measured response relative to a control, in per cent.
